From ChEMBL document CHEMBL1149102, “De novo design, synthesis, and pharmacology of alpha-melanocyte stimulating hormone analogues derived from somatostatin by a hybrid approach” (J Med Chem, 2004)

Assays:
[1] = biological target: Melanocyte-stimulating hormone receptor (Mus musculus, UniProt Q01727); assay: Effective concentration for maximum agonist response towards mouse melanocortin 1 receptor (MC1R); No activity up to 10^-5 M; type: functional
Summary of the method: (§1)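 Cells stably expressing wild-type mouse (MC3R: rat) melanocortin receptor, transfected with 4 μg CRE/β-galactosidase reporter; 5000–15 000 cells plated, incubated overnight. At 48 h post-transfection, stimulated 6 h in DMEM with 0.1 mg/mL BSA and 0.1 mM IBMX; forskolin 10^-4 M reference.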

[2] = system: melanocyte-stimulating hormone receptor (Rana pipiens); assay: Maximum agonist response for frog skin melanocortin 1 receptor (MC1R); No activity up to 10^-5M
[3] = biological target: Melanocortin receptor 3 (Rattus norvegicus, UniProt P32244); assay: Effective concentration for maximum agonist response towards rat melanocortin 3 receptor (MC3R); No activity up to 10e-5 M; type: functional; summary of the method: as §1
[4] = biological target: Melanocortin receptor 4 (Mus musculus, UniProt P56450); assay: Effective concentration for maximum agonist response towards mouse melanocortin 4 receptor (MC4R); No activity up to 10^-5 M; type: functional; summary of the method: as §1
[5] = biological target: Melanocortin receptor 5 (Mus musculus, UniProt P41149); assay: Effective concentration for maximum agonist response towards mouse melanocortin 5 receptor (MC5R); No activity up to 10^-5 M; type: functional; summary of the method: as §1

Measured: EC50

Sequence of Melanocortin receptor 4 (P56450 whole entry): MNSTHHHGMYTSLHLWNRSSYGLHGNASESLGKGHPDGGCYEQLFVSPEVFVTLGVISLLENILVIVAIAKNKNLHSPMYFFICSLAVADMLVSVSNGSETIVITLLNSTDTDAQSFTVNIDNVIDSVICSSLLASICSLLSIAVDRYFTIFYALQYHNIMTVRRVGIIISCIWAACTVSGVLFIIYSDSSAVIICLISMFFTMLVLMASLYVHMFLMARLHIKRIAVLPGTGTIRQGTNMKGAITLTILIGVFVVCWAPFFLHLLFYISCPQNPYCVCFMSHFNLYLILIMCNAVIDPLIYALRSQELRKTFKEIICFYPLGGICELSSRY
Sequence of Melanocyte-stimulating hormone receptor (Q01727 whole entry): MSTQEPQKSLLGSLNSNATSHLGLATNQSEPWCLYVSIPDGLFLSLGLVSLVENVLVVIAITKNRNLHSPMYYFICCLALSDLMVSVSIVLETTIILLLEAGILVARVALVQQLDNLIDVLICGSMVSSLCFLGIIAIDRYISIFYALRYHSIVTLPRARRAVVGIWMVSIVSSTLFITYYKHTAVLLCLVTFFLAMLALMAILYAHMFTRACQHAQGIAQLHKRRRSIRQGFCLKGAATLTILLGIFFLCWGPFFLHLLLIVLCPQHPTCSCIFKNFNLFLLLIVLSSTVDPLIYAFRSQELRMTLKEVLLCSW
Sequence of Melanocortin receptor 3 (P32244 whole entry): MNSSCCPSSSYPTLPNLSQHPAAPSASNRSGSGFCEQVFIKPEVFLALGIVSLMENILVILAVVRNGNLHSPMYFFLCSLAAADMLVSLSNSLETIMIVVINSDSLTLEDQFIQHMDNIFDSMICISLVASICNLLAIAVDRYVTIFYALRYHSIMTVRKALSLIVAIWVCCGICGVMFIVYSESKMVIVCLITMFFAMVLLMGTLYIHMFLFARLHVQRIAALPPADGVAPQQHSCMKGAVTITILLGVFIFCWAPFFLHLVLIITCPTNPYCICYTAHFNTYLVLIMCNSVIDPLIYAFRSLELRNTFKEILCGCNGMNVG
Sequence of Melanocortin receptor 5 (P41149 whole entry): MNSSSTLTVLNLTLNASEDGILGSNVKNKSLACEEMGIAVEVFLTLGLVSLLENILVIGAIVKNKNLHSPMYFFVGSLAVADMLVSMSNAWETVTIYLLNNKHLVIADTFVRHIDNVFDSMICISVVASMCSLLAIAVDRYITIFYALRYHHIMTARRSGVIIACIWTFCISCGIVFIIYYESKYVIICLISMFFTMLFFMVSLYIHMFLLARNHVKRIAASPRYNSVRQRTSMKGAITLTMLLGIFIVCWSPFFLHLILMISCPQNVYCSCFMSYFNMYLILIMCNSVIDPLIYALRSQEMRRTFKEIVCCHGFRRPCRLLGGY

C[C@H](O)[C@@H](NC(=O)[C@H]1CSSC[C@H](NC(=O)[C@@H](N)Cc2ccccc2)C(=O)N[C@@H](Cc2c[nH]cn2)C(=O)N2Cc3ccccc3C[C@H]2C(=O)N[C@@H](CCCN=C(N)N)C(=O)N[C@H](Cc2c[nH]c3ccccc23)C(=O)N1)C(N)=O
Not Active: all assays above
